Assay results: ChEMBL document CHEMBL3751731, “Ferulic acid-carbazole hybrid compounds: Combination of cholinesterase inhibition, antioxidant and neuroprotection as multifunctional anti-Alzheimer agents” (Bioorg Med Chem, 2016)
The source made the active and inactive calls. The calls are words filed in the database; no cut-off is given here.

Experiments:
Acetylcholinesterase [1] = biological target: Acetylcholinesterase (Electrophorus electricus, UniProt O42275); assay: Inhibition of electric eel AChE using ATC as substrate preincubated for 5 mins followed by substrate addition measured after 2 mins by Ellman's assay
Acetylcholinesterase (Electrophorus electricus, UniProt O42275), sequence (O42275 whole entry): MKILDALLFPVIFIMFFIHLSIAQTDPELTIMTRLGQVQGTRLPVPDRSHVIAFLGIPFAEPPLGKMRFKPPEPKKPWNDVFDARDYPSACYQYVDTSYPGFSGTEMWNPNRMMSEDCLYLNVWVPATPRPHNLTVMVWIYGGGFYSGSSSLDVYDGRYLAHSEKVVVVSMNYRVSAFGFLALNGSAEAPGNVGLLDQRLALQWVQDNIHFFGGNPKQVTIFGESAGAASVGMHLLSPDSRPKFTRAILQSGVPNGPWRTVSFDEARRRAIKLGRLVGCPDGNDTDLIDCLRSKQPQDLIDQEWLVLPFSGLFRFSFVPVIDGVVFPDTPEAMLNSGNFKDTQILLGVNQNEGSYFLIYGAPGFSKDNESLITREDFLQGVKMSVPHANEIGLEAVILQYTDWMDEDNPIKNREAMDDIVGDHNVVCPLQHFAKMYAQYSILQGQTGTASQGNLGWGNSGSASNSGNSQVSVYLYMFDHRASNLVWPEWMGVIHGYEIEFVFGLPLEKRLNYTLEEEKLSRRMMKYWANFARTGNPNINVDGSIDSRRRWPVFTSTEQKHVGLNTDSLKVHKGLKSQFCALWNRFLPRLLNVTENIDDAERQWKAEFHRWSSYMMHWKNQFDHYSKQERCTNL

Acetylcholinesterase [2] = biological target: Acetylcholinesterase (Homo sapiens, UniProt P22303); assay: Inhibition of human AChE using ATC as substrate preincubated for 5 mins followed by substrate addition measured after 2 mins by Ellman's assay
Acetylcholinesterase (Homo sapiens, UniProt P22303), sequence (P22303 whole entry): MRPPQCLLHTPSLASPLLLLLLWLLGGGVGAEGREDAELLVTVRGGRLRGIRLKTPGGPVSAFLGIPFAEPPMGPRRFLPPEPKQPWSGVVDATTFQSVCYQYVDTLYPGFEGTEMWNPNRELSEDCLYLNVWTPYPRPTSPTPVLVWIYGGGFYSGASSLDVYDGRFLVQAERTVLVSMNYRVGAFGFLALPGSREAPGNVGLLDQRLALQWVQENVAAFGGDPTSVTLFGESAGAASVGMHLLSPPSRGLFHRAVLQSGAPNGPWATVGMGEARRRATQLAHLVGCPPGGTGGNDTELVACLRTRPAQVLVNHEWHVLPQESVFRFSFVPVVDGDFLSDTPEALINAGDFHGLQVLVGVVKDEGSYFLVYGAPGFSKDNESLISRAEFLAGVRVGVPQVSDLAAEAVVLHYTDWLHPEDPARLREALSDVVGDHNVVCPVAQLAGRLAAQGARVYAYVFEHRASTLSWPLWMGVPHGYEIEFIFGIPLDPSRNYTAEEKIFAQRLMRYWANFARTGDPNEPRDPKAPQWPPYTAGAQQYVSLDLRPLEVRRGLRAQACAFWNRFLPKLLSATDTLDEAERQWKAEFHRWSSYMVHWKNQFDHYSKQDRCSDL
Outline: (§1)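 Ellman's method with DTNB chromogen, acetylthiocholine (AChE) or butyrylthiocholine (BChE) iodide substrate, in potassium phosphate buffer pH 8.0 (KOH-adjusted). Compounds were diluted from ethanol stocks, with a top final concentration of 10^-4 M. At least five concentrations (normally 10^-4–10^-9 M) were run, each in triplicate, read at 412 nm at 25 °C. IC50 values are from inhibition curves, as means of at least three determinations.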

Cholinesterase [3] = biological target: Cholinesterase (Equus caballus, UniProt P81908); assay: Inhibition of equine BChE using BTC as substrate preincubated for 5 mins followed by substrate addition measured after 2 mins by Ellman's assay
Cholinesterase (Equus caballus, UniProt P81908), sequence (P81908 whole entry): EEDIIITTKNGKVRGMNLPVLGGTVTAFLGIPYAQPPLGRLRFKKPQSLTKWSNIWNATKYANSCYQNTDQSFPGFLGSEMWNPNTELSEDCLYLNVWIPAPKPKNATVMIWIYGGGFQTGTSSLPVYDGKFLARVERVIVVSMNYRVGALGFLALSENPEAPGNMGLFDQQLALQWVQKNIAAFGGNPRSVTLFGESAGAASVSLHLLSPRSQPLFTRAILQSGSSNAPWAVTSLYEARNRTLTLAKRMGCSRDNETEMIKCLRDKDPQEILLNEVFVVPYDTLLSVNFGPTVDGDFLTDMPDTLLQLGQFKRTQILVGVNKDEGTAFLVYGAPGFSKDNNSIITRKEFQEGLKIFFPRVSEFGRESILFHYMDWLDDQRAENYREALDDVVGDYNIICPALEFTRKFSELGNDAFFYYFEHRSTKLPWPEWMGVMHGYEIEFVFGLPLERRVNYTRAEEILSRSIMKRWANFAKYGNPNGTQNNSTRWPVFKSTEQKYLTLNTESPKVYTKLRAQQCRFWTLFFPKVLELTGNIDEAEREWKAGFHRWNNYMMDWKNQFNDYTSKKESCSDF

Cholinesterase [4] = biological target: Cholinesterase (Homo sapiens, UniProt P06276); assay: Inhibition of human BChE using BTC as substrate preincubated for 5 mins followed by substrate addition measured after 2 mins by Ellman's assay; outline: as §1
Cholinesterase (Homo sapiens, UniProt P06276), sequence (P06276 whole entry): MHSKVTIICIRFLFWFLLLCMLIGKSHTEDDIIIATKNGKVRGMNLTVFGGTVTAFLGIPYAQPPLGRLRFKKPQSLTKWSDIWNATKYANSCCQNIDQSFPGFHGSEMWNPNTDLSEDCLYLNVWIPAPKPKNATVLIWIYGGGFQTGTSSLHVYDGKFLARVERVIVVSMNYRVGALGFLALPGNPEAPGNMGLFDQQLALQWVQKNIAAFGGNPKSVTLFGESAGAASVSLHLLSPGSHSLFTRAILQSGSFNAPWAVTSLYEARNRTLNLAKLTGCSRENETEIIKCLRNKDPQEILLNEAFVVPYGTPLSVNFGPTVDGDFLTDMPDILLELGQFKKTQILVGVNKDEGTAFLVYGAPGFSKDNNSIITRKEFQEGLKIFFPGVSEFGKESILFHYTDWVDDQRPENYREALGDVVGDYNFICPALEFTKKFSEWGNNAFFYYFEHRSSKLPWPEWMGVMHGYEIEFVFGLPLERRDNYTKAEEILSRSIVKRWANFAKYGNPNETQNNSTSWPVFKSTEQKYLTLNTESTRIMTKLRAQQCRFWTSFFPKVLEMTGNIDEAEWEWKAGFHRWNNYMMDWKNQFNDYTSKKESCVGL

[5] = Antioxidant activity assessed as DPPH radical scavenging activity at 100 uM after 4 hrs by UV spectrophotometric analysis; assay type: physicochemical
Outline: (§2)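 DPPH radical at 0.1 mM in ethanol. Test compounds were in ethanol at 1–100 µM (1, 2, 10, 50, 100). Mixture lines used an equimolar (1:1) blend with ferulic acid. Absorbance was read at 517 nm before addition (Abs0) and after 4 h once stable (Abst). Scavenging % = (1 − Abst/Abs0) × 100.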

[6] = Antioxidant activity assessed as DPPH radical scavenging activity at 50 uM after 4 hrs by UV spectrophotometric analysis; assay type: physicochemical; outline: as §2
[7] = Antioxidant activity assessed as DPPH radical scavenging activity at 10 uM after 4 hrs by UV spectrophotometric analysis; assay type: physicochemical; outline: as §2
[8] = Antioxidant activity assessed as DPPH radical scavenging activity at 2 uM after 4 hrs by UV spectrophotometric analysis; assay type: physicochemical; outline: as §2
[9] = Antioxidant activity assessed as DPPH radical scavenging activity at 1 uM after 4 hrs by UV spectrophotometric analysis; assay type: physicochemical; outline: as §2
[10] = Antioxidant activity assessed as galvinoxyl radical scavenging activity at 100 uM after 19 hrs by UV spectrophotometric analysis; assay type: physicochemical
Outline: (§3)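 Galvinoxyl radical at 2 µM in ethanol, with compounds in ethanol at 1, 2, 10, 50 or 100 µM. Mixture lines used an equimolar (1:1) blend with ferulic acid. A428 was recorded before addition and after 19 h once stable. Percent radical scavenged = (1 − Abst/Abs0) × 100.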

[11] = Antioxidant activity assessed as galvinoxyl radical scavenging activity at 50 uM after 19 hrs by UV spectrophotometric analysis; assay type: physicochemical; outline: as §3
[12] = Antioxidant activity assessed as galvinoxyl radical scavenging activity at 10 uM after 19 hrs by UV spectrophotometric analysis; assay type: physicochemical; outline: as §3
[13] = Antioxidant activity assessed as galvinoxyl radical scavenging activity at 2 uM after 19 hrs by UV spectrophotometric analysis; assay type: physicochemical; outline: as §3
[14] = Antioxidant activity assessed as galvinoxyl radical scavenging activity at 1 uM after 19 hrs by UV spectrophotometric analysis; assay type: physicochemical; outline: as §3
[15] = Cytotoxicity against rat PC12 cells at 0.1 to 50 uM incubated for 24 hrs by MTT assay; assay type: cell-based; conditions: pc-12, 24 h
Outline: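 PC12 cells were grown in F-12 with 10% FBS and penicillin/streptomycin at 37 °C, 5% CO₂, seeded at 2000 cells/well and grown 24 h. Compounds were added from DMSO (final <0.5%) for 24 h. MTT (5 mg/mL) was added for 4 h, formazan dissolved in DMSO and A540 read after cell-free blank subtraction. Viability is % of control; three independent trials, mean ± SEM.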

PC-12 [16] = assay: Neuroprotective effect in rat PC12 cells assessed as alleviation of H2O2 -induced toxicity after 24 hrs by MTT assay; assay type: functional, cell-based
Outline: (§4)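 PC12 cells (F-12, 10% FBS, 37 °C, 5% CO₂; 2000 cells/well, 24 h pre-culture) were co-treated with compound (0.1, 1, 10, 50; DMSO <0.5%) and H₂O₂ for 24 h. The mixture line used a 1:1 molar blend with ferulic acid. MTT for 4 h, formazan dissolved in DMSO, A540, blank-subtracted. Viability is % of control; three independent trials, mean ± SEM.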

PC-12 [17] = assay: Neuroprotective effect in rat PC12 cells assessed as alleviation of amyloid beta42-induced toxicity after 24 hrs by MTT assay; assay type: functional, cell-based
Outline: (§5)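 Aβ42 was dissolved in hexafluoroisopropanol, dried to a film, taken up in F-12 and held at 4 °C for 24 h. PC12 cells (2000/well, 24 h pre-culture) were co-treated with this Aβ42 and compound (0.1–50; DMSO <0.5%) for 24 h. The mixture line used a 1:1 blend with ferulic acid. MTT for 4 h, A540; % of control, three independent trials, mean ± SEM.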

[18] = Antioxidant activity assessed as DPPH radical scavenging activity at 100 uM after 4 hrs by UV spectrophotometric analysis in presence of ferulic acid; assay type: physicochemical; outline: as §2
[19] = Antioxidant activity assessed as DPPH radical scavenging activity at 50 uM after 4 hrs by UV spectrophotometric analysis in presence of ferulic acid; assay type: physicochemical; outline: as §2
[20] = Antioxidant activity assessed as DPPH radical scavenging activity at 10 uM after 4 hrs by UV spectrophotometric analysis in presence of ferulic acid; assay type: physicochemical; outline: as §2
[21] = Antioxidant activity assessed as DPPH radical scavenging activity at 2 uM after 4 hrs by UV spectrophotometric analysis in presence of ferulic acid; assay type: physicochemical; outline: as §2
[22] = Antioxidant activity assessed as DPPH radical scavenging activity at 1 uM after 4 hrs by UV spectrophotometric analysis in presence of ferulic acid; assay type: physicochemical; outline: as §2
[23] = Antioxidant activity assessed as galvinoxyl radical scavenging activity at 100 uM after 19 hrs in presence of ferulic acid by UV spectrophotometric analysis; assay type: physicochemical; outline: as §3
[24] = Antioxidant activity assessed as galvinoxyl radical scavenging activity at 50 uM after 19 hrs in presence of ferulic acid by UV spectrophotometric analysis; assay type: physicochemical; outline: as §3
[25] = Antioxidant activity assessed as galvinoxyl radical scavenging activity at 10 uM after 19 hrs in presence of ferulic acid by UV spectrophotometric analysis; assay type: physicochemical; outline: as §3
[26] = Antioxidant activity assessed as galvinoxyl radical scavenging activity at 2 uM after 19 hrs in presence of ferulic acid by UV spectrophotometric analysis; assay type: physicochemical; outline: as §3
[27] = Antioxidant activity assessed as galvinoxyl radical scavenging activity at 1 uM after 19 hrs in presence of ferulic acid by UV spectrophotometric analysis; assay type: physicochemical; outline: as §3
PC-12 [28] = assay: Neuroprotective effect in rat PC12 cells assessed as alleviation of H2O2-induced toxicity at 1:1 compound to ferulic acid molar ratio after 24 hrs by MTT assay; assay type: functional, cell-based; outline: as §4
PC-12 [29] = assay: Neuroprotective effect in rat PC12 cells assessed as alleviation of amyloid beta 42-induced toxicity at 1:1 compound to ferulic acid molar ratio after 24 hrs by MTT assay; assay type: functional, cell-based; outline: as §5

Compound | IC50 (Acetylcholinesterase [1]) [µM] | IC50 (Cholinesterase [3]) [µM] | Activity [5] [%] | Activity [6] [%] | Activity [7] [%] | Activity [8] [%] | Activity [9] [%] | Activity [10] [%] | Activity [11] [%] | Activity [12] [%] | Activity [13] [%] | Activity [14] [%] | other results
COc1cc(/C=C/C(=O)N(Cc2cccc3[nH]c4ccccc4c23)C(C)C)ccc1O | 11.1 | 12.7 | 90.9 | 84.5 | 68.9 | 56.2 | 44.1 | 90.8 | 87.5 | 68 | 55.2 | 24.1 | IC50 (Acetylcholinesterase [2]): 22 µM; IC50 (Cholinesterase [4]): 9 µM
COc1cc(/C=C/C(=O)N(Cc2cccc3[nH]c4ccccc4c23)C2CCCC2)ccc1O | > 100 | 31.6 | 90.3 | 85.7 | 66.6 | 54.5 | 25.9 | 90.3 | 85.7 | 66.6 | 54.5 | 25.9 | 
COc1ccc2c(c1)[nH]c1cccc(CN(C(=O)/C=C/c3ccc(O)c(OC)c3)C3CCCC3)c12 | 88.2 | 25.9 | 90.4 | 86.8 | 67.4 | 54 | 34.8 | 87.4 | 66.8 | 37.4 | 24 | 14.8 | 
CCN(Cc1cccc2[nH]c3ccccc3c12)C(=O)/C=C/c1ccc(O)c(OC)c1 | 18 | 13.8 | 86.3 | 82.8 | 55 | 40.1 | 24.7 | 86.3 | 82.8 | 55 | 40.1 | 24.7 | 
COc1cc(/C=C/C(=O)O)ccc1O [FERULATE] |  |  | 92.2 | 72 | 63.1 | 44.4 | 30.3 | 79 | 52.2 | 33.7 | 15.8 | 6.6 | 
CCN(Cc1cccc2[nH]c3cc(OC)ccc3c12)C(=O)/C=C/c1ccc(O)c(OC)c1 | 61.6 | 19.8 | 94.9 | 86.4 | 71.3 | 59.2 | 33.1 | 91.9 | 78.2 | 40.3 | 29.2 | 11.1 | 
CCN(Cc1cccc2[nH]c3cc(Cl)ccc3c12)C(=O)/C=C/c1ccc(O)c(OC)c1 | 1.9 | 3.1 | 91.9 | 77.3 | 66 | 49.1 | 41.8 | 83.2 | 57 | 38.1 | 22.4 | 8.3 | Activity [15]: Non-toxic; IC50 (Acetylcholinesterase [2]): 6.9 µM; IC50 (Cholinesterase [4]): 2.8 µM; Activity (PC-12 [16]): Dose-dependent effect; Activity (PC-12 [17]): Dose-dependent effect
COc1cc(/C=C/C(=O)N(Cc2ccccc2)Cc2cccc3[nH]c4ccccc4c23)ccc1O | > 100 |  |  |  |  |  |  |  |  |  |  |  | 
COc1ccc2c(c1)[nH]c1cccc(CN(C(=O)/C=C/c3ccc(O)c(OC)c3)C3CCCCC3)c12 | > 100 | 20.5 | 88.6 | 82 | 50.9 | 47.9 | 38.6 | 88.6 | 72 | 50.9 | 40.9 | 25.6 | 
CC(C)NCc1cccc2[nH]c3ccccc3c12 | 21.6 | 8.9 |  |  |  |  |  |  |  |  |  |  | IC50 (Acetylcholinesterase [2]): 18 µM; IC50 (Cholinesterase [4]): 8.1 µM
COc1ccc2c(c1)[nH]c1cccc(CN(Cc3ccccc3)C(=O)/C=C/c3ccc(O)c(OC)c3)c12 | > 100 |  |  |  |  |  |  |  |  |  |  |  | 
COc1ccc2c(c1)[nH]c1cccc(CN(C(=O)/C=C/c3ccc(O)c(OC)c3)C(C)C)c12 | 58.2 | 13.9 | 98 | 72.9 | 68.2 | 55 | 45.1 | 87.2 | 51.7 | 23.4 | 8 | 1.1 | 
CCNCc1cccc2[nH]c3cc(Cl)ccc3c12 | 2.1 | 1.9 |  |  |  |  |  |  |  |  |  |  | IC50 (Acetylcholinesterase [2]): 5.1 µM; IC50 (Cholinesterase [4]): 7.9 µM; Activity [18]: 93.2%; Activity [19]: 71.4%; Activity [20]: 60.1%; Activity [21]: 44.7%; Activity [22]: 31.6%; Activity [23]: 83.2%; Activity [24]: 51.4%; Activity [25]: 30.1%; Activity [26]: 14.7%; Activity [27]: 11%; Activity (PC-12 [28]): Active; Activity (PC-12 [29]): inactive
COc1cc(/C=C/C(=O)N(Cc2cccc3[nH]c4ccccc4c23)C2CCCCC2)ccc1O | > 100 | 22 | 89.2 | 72 | 63.1 | 52.4 | 30.3 | 87.2 | 42 | 23.1 | 12.4 | 3.3 | 
